Reference: ChEMBL document CHEMBL3526095, “Characterization of the in vitro and in vivo metabolism and disposition and cytochrome P450 inhibition/induction profile of saxagliptin in human” (Drug Metab Dispos, 2012)
Blank lines part the entries; values can stand above or below the molecule they belong to.

Columns and labels:
[1] = Drug metabolism in human assessed as drug excretion in urine at 50 mg, po up to 12 hrs by liquid scintillation counting; assay type: ADME, organism-based; conditions: in vivo
How it was run: (§1)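 Healthy males received a single 50-mg oral [14C]saxagliptin solution (91.5 µCi) after a 10-h fast. Urine collected 0–12 h, 12–24 h, then at 24-h intervals to 168 h; feces collected at 24-h intervals. Radioactivity counted by LSC: urine directly, feces as ~20% w/w homogenate combusted before counting. Result expressed as % of actual dose, based on syringe weights.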

[2] = Drug metabolism in human assessed as drug excretion in urine at 50 mg, po after 12 to 24 hrs by liquid scintillation counting; assay type: ADME, organism-based; conditions: in vivo; how it was run: as §1
[3] = Drug metabolism in human assessed as drug excretion in urine at 50 mg, po after 24 to 48 hrs by liquid scintillation counting; assay type: ADME, organism-based; conditions: in vivo; how it was run: as §1
[4] = Drug metabolism in human assessed as drug excretion in urine at 50 mg, po after 48 to 168 hrs by liquid scintillation counting; assay type: ADME, organism-based; conditions: in vivo; how it was run: as §1
[5] = Drug metabolism in human assessed as total drug excretion in urine at 50 mg, po up to 168 hrs by liquid scintillation counting; assay type: ADME, organism-based; conditions: in vivo; how it was run: as §1
[6] = Drug metabolism in human assessed as drug excretion in feces at 50 mg, po up to 24 hrs by liquid scintillation counting; assay type: ADME, organism-based; conditions: in vivo; how it was run: as §1
[7] = Drug metabolism in human assessed as drug excretion in feces at 50 mg, po after 24 to 48 hrs by liquid scintillation counting; assay type: ADME, organism-based; conditions: in vivo; how it was run: as §1
[8] = Drug metabolism in human assessed as drug excretion in feces at 50 mg, po after 48 to 72 hrs by liquid scintillation counting; assay type: ADME, organism-based; conditions: in vivo; how it was run: as §1
[9] = Drug metabolism in human assessed as drug excretion in feces at 50 mg, po after 72 to 96 hrs by liquid scintillation counting; assay type: ADME, organism-based; conditions: in vivo; how it was run: as §1
[10] = Drug metabolism in human assessed as drug excretion in feces at 50 mg, po after 96 to 144 hrs by liquid scintillation counting; assay type: ADME, organism-based; conditions: in vivo; how it was run: as §1
[11] = Drug metabolism in human assessed as total drug excretion in feces at 50 mg, po up to 144 hrs by liquid scintillation counting; assay type: ADME, organism-based; conditions: in vivo; how it was run: as §1
Liver microsome [12] = experiment: Drug metabolism in human liver microsomes assessed as formation of mono-hydroxylated metabolite at 10 uM after 1 hr by LC-MS/MS analysis in presence of NADPH; assay type: ADME
How it was run: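 Pooled HLM at 1 mg/ml protein, incubated with 10 µM [14C]saxagliptin and 1 mM NADPH in 100 mM phosphate buffer pH 7.4 at 37°C for 60 min. Quenched with ice-cold acetonitrile; supernatant analysed by LC-MS/MS and off-line radioanalysis.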

Liver microsome [13] = experiment: Drug metabolism in human liver microsomes assessed as formation of 5-hydroxy saxagliptin at 10 uM after 1 hr by LC-MS/MS analysis in absence of NADPH; assay type: ADME
Liver microsome [14] = experiment: Drug metabolism in human liver microsomes assessed as formation of 5-hydroxy saxagliptin at 10 uM after 30 mins by LC-MS/MS analysis in presence of 1-aminobenzotriazole
Liver microsome [15] = experiment: Drug metabolism in human liver microsomes assessed as formation of 5-hydroxy saxagliptin at 1 uM after 30 mins by LC-MS/MS analysis in presence of ketoconazole and troleandomycin
[16] = substrate: N#C[C@@H]1C[C@@H]2C[C@@H]2N1C(=O)[C@@H](N)C12CC3CC(CC(O)(C3)C1)C2; experiment: Drug metabolism in assessed as human CYP3A5-mediated formation of 5-hydroxy saxagliptin Michaelis-Menten kinetic analysis; assay type: ADME
How it was run: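 M2 formation kinetics measured in triplicate at twelve saxagliptin concentrations from 1 to 800 µM. Enzyme source was pooled HLM (0.25 mg/ml, 30 min, 37°C) or expressed CYP3A4 or CYP3A5 (10 pmol/ml, 10 min). Incubations contained 1 mM NADPH and 2 mM MgCl2 in phosphate buffer pH 7.4.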

Drug excretion [1]: 68.15% | Drug excretion [2]: 3.26% | Drug excretion [3]: 1.9% | Drug excretion [4]: 1.6% | Drug excretion [5]: 74.89% | Drug excretion [6]: 7.22% | Drug excretion [7]: 8.46% | Drug excretion [8]: 2.86% | Drug excretion [9]: 1.13% | Drug excretion [10]: 2.39% | Drug excretion [11]: 22.05% | Drug metabolism (Liver microsome [12]): metabolite_detected | Drug metabolism (Liver microsome [13]): metabolite_not_detected | Drug metabolism (Liver microsome [14]): metabolite_not_detected | Drug metabolism (Liver microsome [15]): metabolite_not_detected
Molecule: N#C[C@@H]1C[C@@H]2C[C@@H]2N1[14C](=O)[14C@@H](N)C12CC3CC(CC(O)(C3)C1)C2

B1: Cytochrome P450 3A5 (Homo sapiens) (protein)
chain: MDLIPNLAVETWLLLAVSLVLLYLYGTRTHGLFKRLGIPGPTPLPLLGNVLSYRQGLWKFDTECYKKYGKMWGTYEGQLPVLAITDPDVIRTVLVKECYSVFTNRRSLGPVGFMKSAISLAEDEEWKRIRSLLSPTFTSGKLKEMFPIIAQYGDVLVRNLRREAEKGKPVTLKDIFGAYSMDVITGTSFGVNIDSLNNPQDPFVESTKKFLKFGFLDPLFLSIILFPFLTPVFEALNVSLFPKDTINFLSKSVNRMKKSRLNDKQKHRLDFLQLMIDSQNSKETESHKALSDLELAAQSIIFIFAGYETTSSVLSFTLYELATHPDVQQKLQKEIDAVLPNKAPPTYDAVVQMEYLDMVVNETLRLFPVAIRLERTCKKDVEINGVFIPKGSMVVIPTYALHHDPKYWTEPEEFRPERFSKKKDSIDPYIYTPFGTGPRNCIGMRFALMNMKLALIRVLQNFSFKPCKETQIPLKLDTQGLLQPEKPIVLKVDSRDGTLSGE
Km [16]: 252 µM | Vmax [16]: 2.4e-05 µmol/min
